From paper PMC4832308 (Cancer, 2015)

Tested on: patients with advanced solid tumors or multiple myeloma
Test: phase 1 dose escalation: safety, tolerability, DLT, MTD
Format: in vivo, human
Summary of the method: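 Modified accelerated titration from 7.5 mg, oral daily in 28-day cycles. Single-patient cohorts used 100% increments until the first drug-related grade ≥2 toxicity, then 6-patient cohorts used ~50% steps. A dose with ≥2 DLTs was nontolerated. MTD was the last lower dose with 0–1 of 6 DLTs in cycle 1. Adverse events were graded by NCI CTCAE version 4.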

CO[C@H]1CC[C@H](N2C(=O)CNc3ncc(-c4ccc(C(C)(C)O)nc4)nc32)CC1 [CC‐223]
Arthralgia (treatment‐related AE) (7.5 mg, Any Grade): 0 n (%) | Asthenia (treatment‐related AE) (7.5 mg, Any Grade): 0 n (%) | Decreased appetite (treatment‐related AE) (7.5 mg, Any Grade): 0 n (%) | Diarrhea (treatment‐related AE) (7.5 mg, Any Grade): 0 n (%) | Dry mouth (treatment‐related AE) (7.5 mg, Any Grade): 0 n (%) | Dysgeusia (treatment‐related AE) (7.5 mg, Any Grade): 1 (100) n (%) | Dyspnea (treatment‐related AE) (7.5 mg, Any Grade): 0 n (%) | Fatigue (treatment‐related AE) (7.5 mg, Any Grade): 1 (100) n (%) | Hyperglycemia (treatment‐related AE) (7.5 mg, Any Grade): 0 n (%) | Increased glycosylated hemoglobin (treatment‐related AE) (7.5 mg, Any Grade): 0 n (%) | Mucositis (treatment‐related AE) (7.5 mg, Any Grade): 0 n (%) | Nausea (treatment‐related AE) (7.5 mg, Any Grade): 1 (100) n (%) | Pruritus (treatment‐related AE) (7.5 mg, Any Grade): 0 n (%) | Rash (treatment‐related AE) (7.5 mg, Any Grade): 0 n (%) | Rash pruritic (treatment‐related AE) (7.5 mg, Any Grade): 0 n (%) | Thrombocytopenia (treatment‐related AE) (7.5 mg, Any Grade): 0 n (%) | Vomiting (treatment‐related AE) (7.5 mg, Any Grade): 0 n (%) | Arthralgia (treatment‐related AE) (7.5 mg, Grade ≥3): 0 n (%) | Asthenia (treatment‐related AE) (7.5 mg, Grade ≥3): 0 n (%) | Decreased appetite (treatment‐related AE) (7.5 mg, Grade ≥3): 0 n (%) | Diarrhea (treatment‐related AE) (7.5 mg, Grade ≥3): 0 n (%) | Dry mouth (treatment‐related AE) (7.5 mg, Grade ≥3): 0 n (%) | Dysgeusia (treatment‐related AE) (7.5 mg, Grade ≥3): 0 n (%) | Dyspnea (treatment‐related AE) (7.5 mg, Grade ≥3): 0 n (%) | Fatigue (treatment‐related AE) (7.5 mg, Grade ≥3): 0 n (%) | Hyperglycemia (treatment‐related AE) (7.5 mg, Grade ≥3): 0 n (%) | Increased glycosylated hemoglobin (treatment‐related AE) (7.5 mg, Grade ≥3): 0 n (%) | Mucositis (treatment‐related AE) (7.5 mg, Grade ≥3): 0 n (%) | Nausea (treatment‐related AE) (7.5 mg, Grade ≥3): 0 n (%) | Pruritus (treatment‐related AE) (7.5 mg, Grade ≥3): 0 n (%) | Rash (treatment‐related AE) (7.5 mg, Grade ≥3): 0 n (%) | Rash pruritic (treatment‐related AE) (7.5 mg, Grade ≥3): 0 n (%) | Thrombocytopenia (treatment‐related AE) (7.5 mg, Grade ≥3): 0 n (%) | Vomiting (treatment‐related AE) (7.5 mg, Grade ≥3): 0 n (%) | Dose interruptions (15 mg): 2 | Dose reductions (15 mg): 0 | Arthralgia (treatment‐related AE) (15 mg, Any Grade): 0 n (%) | Asthenia (treatment‐related AE) (15 mg, Any Grade): 1 (50) n (%) | Decreased appetite (treatment‐related AE) (15 mg, Any Grade): 0 n (%) | Diarrhea (treatment‐related AE) (15 mg, Any Grade): 1 (50) n (%) | Dry mouth (treatment‐related AE) (15 mg, Any Grade): 0 n (%) | Dysgeusia (treatment‐related AE) (15 mg, Any Grade): 1 (50) n (%) | Dyspnea (treatment‐related AE) (15 mg, Any Grade): 0 n (%) | Fatigue (treatment‐related AE) (15 mg, Any Grade): 1 (50) n (%) | Hyperglycemia (treatment‐related AE) (15 mg, Any Grade): 0 n (%) | Increased glycosylated hemoglobin (treatment‐related AE) (15 mg, Any Grade): 0 n (%) | Mucositis (treatment‐related AE) (15 mg, Any Grade): 1 (50) n (%) | Nausea (treatment‐related AE) (15 mg, Any Grade): 0 n (%) | Pruritus (treatment‐related AE) (15 mg, Any Grade): 1 (50) n (%) | Rash (treatment‐related AE) (15 mg, Any Grade): 1 (50) n (%) | Rash pruritic (treatment‐related AE) (15 mg, Any Grade): 0 n (%) | Thrombocytopenia (treatment‐related AE) (15 mg, Any Grade): 0 n (%) | Vomiting (treatment‐related AE) (15 mg, Any Grade): 0 n (%) | Arthralgia (treatment‐related AE) (15 mg, Grade ≥3): 0 n (%) | Asthenia (treatment‐related AE) (15 mg, Grade ≥3): 0 n (%) | Decreased appetite (treatment‐related AE) (15 mg, Grade ≥3): 0 n (%) | Diarrhea (treatment‐related AE) (15 mg, Grade ≥3): 0 n (%) | Dry mouth (treatment‐related AE) (15 mg, Grade ≥3): 0 n (%) | Dysgeusia (treatment‐related AE) (15 mg, Grade ≥3): 0 n (%) | Dyspnea (treatment‐related AE) (15 mg, Grade ≥3): 0 n (%) | Fatigue (treatment‐related AE) (15 mg, Grade ≥3): 0 n (%) | Hyperglycemia (treatment‐related AE) (15 mg, Grade ≥3): 0 n (%) | Increased glycosylated hemoglobin (treatment‐related AE) (15 mg, Grade ≥3): 0 n (%) | Mucositis (treatment‐related AE) (15 mg, Grade ≥3): 0 n (%) | Nausea (treatment‐related AE) (15 mg, Grade ≥3): 0 n (%) | Pruritus (treatment‐related AE) (15 mg, Grade ≥3): 0 n (%) | Rash (treatment‐related AE) (15 mg, Grade ≥3): 0 n (%) | Rash pruritic (treatment‐related AE) (15 mg, Grade ≥3): 0 n (%) | Thrombocytopenia (treatment‐related AE) (15 mg, Grade ≥3): 0 n (%) | Vomiting (treatment‐related AE) (15 mg, Grade ≥3): 0 n (%) | Dose interruptions (30 mg): 8 | Dose reductions (30 mg): 0 | Arthralgia (treatment‐related AE) (30 mg, Any Grade): 0 n (%) | Asthenia (treatment‐related AE) (30 mg, Any Grade): 2 (22) n (%) | Decreased appetite (treatment‐related AE) (30 mg, Any Grade): 4 (44) n (%) | Diarrhea (treatment‐related AE) (30 mg, Any Grade): 3 (33) n (%) | Dry mouth (treatment‐related AE) (30 mg, Any Grade): 1 (11) n (%) | Dysgeusia (treatment‐related AE) (30 mg, Any Grade): 0 n (%) | Dyspnea (treatment‐related AE) (30 mg, Any Grade): 1 (11) n (%) | Fatigue (treatment‐related AE) (30 mg, Any Grade): 4 (44) n (%) | Hyperglycemia (treatment‐related AE) (30 mg, Any Grade): 4 (44) n (%) | Increased glycosylated hemoglobin (treatment‐related AE) (30 mg, Any Grade): 0 n (%) | Mucositis (treatment‐related AE) (30 mg, Any Grade): 2 (22) n (%) | Nausea (treatment‐related AE) (30 mg, Any Grade): 4 (44) n (%) | Pruritus (treatment‐related AE) (30 mg, Any Grade): 1 (11) n (%) | Rash (treatment‐related AE) (30 mg, Any Grade): 1 (11) n (%) | Rash pruritic (treatment‐related AE) (30 mg, Any Grade): 1 (11) n (%) | Thrombocytopenia (treatment‐related AE) (30 mg, Any Grade): 1 (11) n (%) | Vomiting (treatment‐related AE) (30 mg, Any Grade): 2 (22) n (%) | Arthralgia (treatment‐related AE) (30 mg, Grade ≥3): 0 n (%) | Asthenia (treatment‐related AE) (30 mg, Grade ≥3): 0 n (%) | Decreased appetite (treatment‐related AE) (30 mg, Grade ≥3): 0 n (%) | Diarrhea (treatment‐related AE) (30 mg, Grade ≥3): 0 n (%) | Dry mouth (treatment‐related AE) (30 mg, Grade ≥3): 0 n (%) | Dysgeusia (treatment‐related AE) (30 mg, Grade ≥3): 0 n (%) | Dyspnea (treatment‐related AE) (30 mg, Grade ≥3): 0 n (%) | Fatigue (treatment‐related AE) (30 mg, Grade ≥3): 0 n (%) | Hyperglycemia (treatment‐related AE) (30 mg, Grade ≥3): 2 (22) n (%) | Increased glycosylated hemoglobin (treatment‐related AE) (30 mg, Grade ≥3): 0 n (%) | Mucositis (treatment‐related AE) (30 mg, Grade ≥3): 0 n (%) | Nausea (treatment‐related AE) (30 mg, Grade ≥3): 0 n (%) | Pruritus (treatment‐related AE) (30 mg, Grade ≥3): 0 n (%) | Rash (treatment‐related AE) (30 mg, Grade ≥3): 0 n (%) | Rash pruritic (treatment‐related AE) (30 mg, Grade ≥3): 0 n (%) | Thrombocytopenia (treatment‐related AE) (30 mg, Grade ≥3): 0 n (%) | Vomiting (treatment‐related AE) (30 mg, Grade ≥3): 0 n (%) | Dose interruptions (45 mg): 5 | Dose reductions (45 mg): 1 | Arthralgia (treatment‐related AE) (45 mg, Any Grade): 2 (22) n (%) | Asthenia (treatment‐related AE) (45 mg, Any Grade): 1 (11) n (%) | Decreased appetite (treatment‐related AE) (45 mg, Any Grade): 3 (33) n (%) | Diarrhea (treatment‐related AE) (45 mg, Any Grade): 4 (44) n (%) | Dry mouth (treatment‐related AE) (45 mg, Any Grade): 2 (22) n (%) | Dysgeusia (treatment‐related AE) (45 mg, Any Grade): 2 (22) n (%)
